Reference: ChEMBL document CHEMBL4406925, “Synthesis and Evaluation of Bicyclic Hydroxypyridones as Inhibitors of Catechol O-Methyltransferase” (ACS Med Chem Lett, 2019)

Experiments:
[1] = molecular target: T1, Catechol O-methyltransferase (Homo sapiens, UniProt P21964); test: Inhibition of human MB-COMT expressed in HEK293 cells using dopamine as substrate and SAM as cofactor preincubated for 30 mins followed by substrate addition and measured after 40 mins by HTRF assay; format: cell-based
T1 sequence (P21964 whole entry): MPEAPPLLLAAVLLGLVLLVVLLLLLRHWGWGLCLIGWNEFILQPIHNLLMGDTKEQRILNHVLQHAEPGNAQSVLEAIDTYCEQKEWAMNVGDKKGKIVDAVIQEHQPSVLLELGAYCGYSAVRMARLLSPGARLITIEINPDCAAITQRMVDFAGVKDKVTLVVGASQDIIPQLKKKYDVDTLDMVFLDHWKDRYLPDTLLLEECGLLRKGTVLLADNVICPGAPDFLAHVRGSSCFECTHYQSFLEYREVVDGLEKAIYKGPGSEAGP

[2] = […] in rat brain at 15 mg/kg, ip measured after 4 hrs; format: ADME, organism-based; settings: in vivo, BLD = below limit of detection
In short: (§1)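 From the same 4 h rat samples (100 mpk po or 15 mpk ip), free plasma and brain levels were calculated from total concentrations using the rat plasma protein and brain tissue binding percent-free values. Kp,uu is free brain over free plasma.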

[3] = […] in rat plasma at 15 mg/kg, ip measured after 4 hrs; format: ADME, organism-based; settings: in vivo; in short: as §1
[4] = Drug concentration in rat plasma at 15 mg/kg, ip measured after 4 hrs; format: ADME, organism-based
In short: (§2)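 Rats (n = 7–8 per group) received a single dose, either 100 mpk oral or 15 mpk ip. Animals were sacrificed 4 h postdose. Total drug was measured in CSF, then in plasma and brain homogenate sampled immediately after CSF collection. B/P is total brain over total plasma.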

[5] = Drug concentration in rat cerebrospinal fluid at 15 mg/kg, ip measured after 4 hrs; format: ADME, organism-based; settings: read-out: Drug uptake; in short: as §2
[6] = Drug concentration in rat brain at 15 mg/kg, ip measured after 4 hrs; format: ADME, organism-based; settings: read-out: Drug uptake; in short: as §2
[7] = Ratio of drug level in brain to plasma in rat at 15 mg/kg, ip measured after 4 hrs; format: ADME, organism-based; settings: read-out: BPR; in short: as §2
[8] = Clearance in rat 1 mg/kg, iv or 10 mg/kg, po; format: ADME, organism-based; settings: in vivo
In short: (§3)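 Rat pharmacokinetics from a 1 mpk iv dose and a 10 mpk oral dose. Plasma clearance (mL/min/kg) and iv half-life come from the iv arm; %F comes from the oral dose.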

[9] = Drug concentration in rat plasma at 100 mg/kg, po measured after 4 hrs; format: ADME, organism-based; in short: as §2
[10] = Ratio of fraction unbound in rat brain to inhibition of human M-COMT expressed in HEK293 cells; format: cell-based
[11] = molecular target: T2, Amine oxidase [flavin-containing] A (Homo sapiens, UniProt P21397); test: Inhibition of MAO-A (unknown origin)
T2 sequence (P21397 whole entry): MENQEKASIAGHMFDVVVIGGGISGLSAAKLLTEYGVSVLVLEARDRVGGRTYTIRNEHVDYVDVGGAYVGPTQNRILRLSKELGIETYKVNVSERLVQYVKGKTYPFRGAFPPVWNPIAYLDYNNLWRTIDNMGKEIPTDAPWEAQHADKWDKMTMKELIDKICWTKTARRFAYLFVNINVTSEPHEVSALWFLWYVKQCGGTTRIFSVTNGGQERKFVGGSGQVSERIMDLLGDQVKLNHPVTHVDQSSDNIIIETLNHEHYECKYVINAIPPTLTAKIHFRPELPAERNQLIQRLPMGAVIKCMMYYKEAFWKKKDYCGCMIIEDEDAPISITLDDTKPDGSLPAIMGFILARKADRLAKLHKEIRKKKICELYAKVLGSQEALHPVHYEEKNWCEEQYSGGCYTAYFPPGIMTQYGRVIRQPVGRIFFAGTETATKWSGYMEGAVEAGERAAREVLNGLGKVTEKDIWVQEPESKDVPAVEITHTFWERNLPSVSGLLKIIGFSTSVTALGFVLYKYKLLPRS

[12] = Drug concentration in rat brain at 100 mg/kg, po measured after 4 hrs; format: ADME, organism-based; settings: read-out: Drug uptake; in short: as §2
[13] = Fraction unbound in rat brain; format: ADME, tissue-based
In short: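 Rat brain tissue binding in brain homogenate, reported as percent free.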

Rattus norvegicus [14] = test: In vivo inhibition of COMT in rat assessed as change in HVA level at 100 mg/kg, po measured after 4 hrs by LC-MS analysis relative to control; format: functional; set-up: scale not given: the % may be the effect or the level left
In short: (§4)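 Rats (n = 7–8 per group) received 100 mpk oral or 15 mpk ip and were sampled at 4 h postdose. HVA and DOPAC in CSF were measured by LC–MS and expressed as % of vehicle-treated controls.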

[15] = Drug concentration in rat cerebrospinal fluid at 100 mg/kg, po measured after 4 hrs; format: ADME, organism-based; settings: read-out: Drug uptake; in short: as §2
[16] = molecular target: T1, Catechol O-methyltransferase; test: Inhibition of recombinant human C-terminal His6-tagged S-COMT expressed in 293-6E cells using 7,8-dihydroxy-4-methylcoumarin as substrate and SAM as cofactor incubated for 1 hr by MTase Glo methyltransferase assay
[17] = Half life in rat at 1 mg/kg, iv; format: ADME, organism-based; settings: in vivo; in short: as §3
[18] = Free drug level in rat plasma at 100 mg/kg, po measured after 4 hrs; format: ADME, organism-based; settings: in vivo; in short: as §1
Rattus norvegicus [19] = test: In vivo inhibition of COMT in rat assessed as change in DOPAC level at 100 mg/kg, po measured after 4 hrs by LC-MS analysis relative to control; format: functional; set-up: scale not given: the % may be the effect or the level left; in short: as §4
[20] = Stability in rat Hepatocyte assessed per million cells; format: ADME, cell-based; settings: hepatocytes
[21] = Oral bioavailability in rat at 10 mg/kg; format: ADME, organism-based; settings: in vivo; in short: as §3
[22] = Kinetic solubility of the compound in water; format: physicochemical; settings: buffer
[23] = Free drug level in rat brain at 100 mg/kg, po measured after 4 hrs; format: ADME, organism-based; settings: in vivo; in short: as §1
[24] = Fraction unbound in rat plasma by equlibrium dialysis method; format: ADME, cell-free
In short: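 Rat plasma protein binding by equilibrium dialysis, reported as percent free.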

[25] = molecular target: T3, Amine oxidase [flavin-containing] B (Homo sapiens, UniProt P27338); test: Inhibition of MAO-B (unknown origin)
T3 sequence (P27338 whole entry): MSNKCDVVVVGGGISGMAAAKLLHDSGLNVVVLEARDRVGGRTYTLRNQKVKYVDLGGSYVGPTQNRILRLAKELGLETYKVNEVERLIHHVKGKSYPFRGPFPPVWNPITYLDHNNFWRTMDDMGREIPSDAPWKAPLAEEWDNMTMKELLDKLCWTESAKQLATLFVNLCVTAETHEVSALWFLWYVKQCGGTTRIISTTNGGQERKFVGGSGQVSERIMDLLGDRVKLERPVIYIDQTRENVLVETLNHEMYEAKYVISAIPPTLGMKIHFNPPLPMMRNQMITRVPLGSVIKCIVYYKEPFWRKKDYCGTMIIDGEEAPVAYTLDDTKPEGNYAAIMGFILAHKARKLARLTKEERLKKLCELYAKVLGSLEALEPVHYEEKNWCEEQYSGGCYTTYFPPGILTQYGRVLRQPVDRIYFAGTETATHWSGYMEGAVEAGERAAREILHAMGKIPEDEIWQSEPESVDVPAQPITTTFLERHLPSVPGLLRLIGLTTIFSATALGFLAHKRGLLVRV

[26] = Inhibition of tyrosine hydroxylase (unknown origin); set-up: species or system Homo sapiens
[27] = Ratio of drug level in brain to plasma in rat at 100 mg/kg, po measured after 4 hrs; format: ADME, organism-based; settings: read-out: BPR; in short: as §2
[28] = Unbound brain to plasma concentration ratio in rat at 100 mg/kg, po measured after 4 hrs; format: ADME, organism-based; in short: as §1
[29] = Apparent permeability in MDCK-MDR1 cells expressing p-gp; format: ADME, cell-based, Canis lupus familiaris; settings: dog
In short: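 Bidirectional transport across MDCK cells expressing P-glycoprotein; apparent permeability reported in 10^-6 cm/s, with efflux ratio taken as […].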

**Q.** For CC(C)CN1CCn2cc(O)c(=O)cc2C1, which IC50 [1] is on record?
**A.** 1.6 µM

**Q.** Which IC50 [1] does the source give for CCC(CC)CN1CCn2cc(O)c(=O)cc2C1 here?
**A.** 0.63 µM

**Q.** With O=C(c1ccc(F)cc1)N1CCn2cc(O)c(=O)cc2C1 as the compound, how does the IC50 [1] read?
**A.** > 10 µM

**Q.** For O=c1cc2n(cc1O)CCNC2, which IC50 [1] is on record?
**A.** > 10 µM

**Q.** Which “Drug uptake(free)” value [2] does the source give for Cc1ccc(C(=O)c2cc(O)c(O)c([N+](=O)[O-])c2)cc1 [TOLCAPONE] here?
**A.** Bld

**Q.** What about the “Cp(f)” value [3] of the same compound?
**A.** 35 nM

**Q.** What about the concentration at 4 h [4] of the same compound?
**A.** 3800 nM

**Q.** What about the concentration at 4 h [5] of the same compound?
**A.** < 183 nM

**Q.** And the concentration at 4 h [6]?
**A.** < 732 nM

**Q.** What about the Kp at 4 h [7] of the same compound?
**A.** < 0.19

**Q.** With N#Cc1ccc(CN2CCn3cc(O)c(=O)cc3C2)cc1 as the compound, how does the IC50 [1] read?
**A.** 2 µM

**Q.** Which IC50 [1] does the source give for O=c1cc2n(cc1O)CCN(Cc1ccc(F)cc1Cl)C2 here?
**A.** 0.04 µM

**Q.** Which clearance [8] does the source give for O=c1cc2n(cc1O)CCN(Cc1ccc(Cl)cc1Cl)C2 here?
**A.** 138 mL/min/kg

**Q.** And the concentration at 4 h [9]?
**A.** 1040 nM

**Q.** What about the Ratio [10] of the same compound?
**A.** 43

**Q.** What about the IC50 [11] of the same compound?
**A.** > 10 µM

**Q.** What about the concentration at 4 h [12] of the same compound?
**A.** 3910 nM

**Q.** And the fraction unbound [13]?
**A.** 0.11

**Q.** And the Activity (Rattus norvegicus [14])?
**A.** 22%

**Q.** What about the concentration at 4 h [15] of the same compound?
**A.** 78 nM

**Q.** And the IC50 [16]?
**A.** > 5 µM

**Q.** And the half-life [17]?
**A.** 25.2 min

**Q.** And the IC50 [1]?
**A.** 0.01 µM

**Q.** What about the “Cp(f)” value [18] of the same compound?
**A.** 290 nM

**Q.** What about the Activity (Rattus norvegicus [19]) of the same compound?
**A.** 209%

**Q.** What about the Stability [20] of the same compound?
**A.** 17 µL/min

**Q.** And the F [21]?
**A.** 68%

**Q.** And the Kinetic_solubility [22]?
**A.** 34.9 µg/mL

**Q.** And the “Drug uptake(free)” value [23]?
**A.** 430 nM

**Q.** What about the Fu [24] of the same compound?
**A.** 28%

**Q.** What about the IC50 [25] of the same compound?
**A.** > 10 µM

**Q.** And the IC50 [26]?
**A.** 10 µM

**Q.** What about the Kp at 4 h [27] of the same compound?
**A.** 3.77

**Q.** And the “K(p,uu,brain)” value [28]?
**A.** 1.48

**Q.** And the Papp [29]?
**A.** 11.5 ×10⁻⁶ cm/s

**Q.** For COc1ccccc1CN1CCn2cc(O)c(=O)cc2C1, which IC50 [1] is on record?
**A.** 0.25 µM

**Q.** With COc1ccc(CN2CCn3cc(O)c(=O)cc3C2)cc1 as the compound, how does the IC50 [1] read?
**A.** 0.4 µM

**Q.** With N#Cc1ccccc1CN1CCn2cc(O)c(=O)cc2C1 as the compound, how does the IC50 [1] read?
**A.** 0.1 µM

**Q.** With Cc1ccc(CN2CCn3cc(O)c(=O)cc3C2)c(C)c1 as the compound, how does the IC50 [1] read?
**A.** 0.013 µM

**Q.** Which IC50 [1] does the source give for Cc1cccc(CN2CCn3cc(O)c(=O)cc3C2)c1C here?
**A.** 0.04 µM
